# Most compounds without a hit are left out; they make up all but 3.7% or so of the library.
# KCC2 mod: KCC2 (human) Cl- transport modulation; KCC2 cells, thallium flux FluoZin-2 fluorescence; B-score of Tl+ flux slope (higher = more flux/activation; lower = inhibition) at 10 µM; 2.2% of 190,000 active;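 active = thallium flux slope and its plate-corrected score both differing from the plate sample mean at a set confidence after two filtering rounds, in either direction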;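 note: slope of fluorescence scaled to starting intensity during 10 to 20 s after thallium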
# PKD1 inh: inhibitors of human PKD1 kinase. inhibition, % (test concentration not listed). PKD1 kinase fluorescence polarization assay. 0.056% of 200,000 active; in the data active = inhibition above about 50%
# m-calpain inh: inhibitors of pig calpain II; inhibition, % at 16 µM; 0.37% of 220,000 active; purified calpain II, fluorogenic peptide substrate, 30 min;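 active = inhibition above about 50%, limit read from the data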
# MDM2 E3 inh: inhibitors of human Mdm2 E3 ubiquitin ligase; Q00987; cell-based MDM2 ubiquitination luciferase reporter, 2 h; 0 = plate control, 100 = twice control, blank-subtracted; signal enhancement, % at 5 µM; 0.11% of 210,000 active; AID 1230;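 active = signal enhancement of 30% or more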;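 note: luminescence tracks abundance of the self-degrading MDM2-luciferase fusion protein; higher signal means inhibition of MDM2 E3 ligase activity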
#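 Timing – 2 h compound exposure at 37 °C · Assay system – mammalian cells stably expressing self-ubiquitinating, self-degrading MDM2 E3–luciferase fusion · Amount – 2000 cells seeded into each well · Measure – % luminescence enhancement versus blank-corrected plate control mean · Measured by – SteadyLite luminescence, 15 min reagent step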
# Arbovirus anti: antivirals against arbovirus infection | AID 1251 | 0.37% of 200,000 active | inhibition, % at 10 µM | arbovirus infection cell-based antiviral screen; in the data active = inhibition above about 30%
# ROMK primary: modulates human ROMK potassium channel activity. 2% of 130,000 active. P48048. B-score at 10 µM. Tet-inducible ROMK, thallium flux fluorescence; actives lie on both sides. AID 1918;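 active = signal ratio slope over the read window, or its plate-corrected B-score, at least 3 SD from the plate mean, either direction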;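 note: B-score of the F/F0 ratio slope over 7 to 12 s after thallium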
# KCC2 secondary: confirmation of human KCC2 transport modulators; shares compounds with KCC2 mod; HEK293-KCC2, thallium flux, FluoZin2 fluorescence; active compounds read high; normalised thallium flux (F/F0 slope) at 10 µM; 15% of 3,700 active; AID 1713;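 active = thallium flux slope above the same plate's solvent-only control mean plus 3 SD; inconclusive = the two replicate wells disagree; inactive = no significant difference from solvent-only control wells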
# KCC2 bumet counter: thallium flux persisting under bumetanide in KCC2 cells, counter-screen secondary assay; normalized thallium flux at 10 µM; shares compounds with KCC2 mod; 49% of 3,700 active; HEK293-KCC2 + bumetanide/ouabain, thallium flux FluoZin2; active compounds read high;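 active = thallium entry rate above the same plate's blocked-transporter control wells by more than 3 SD; inconclusive = the two repeat wells disagree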;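 note: raw slope of fluorescence over initial fluorescence between 10 and 20 s after thallium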
# KCC2 secondary2: confirmation of human KCC2 transport modulators; shares compounds with KCC2 mod; HEK293-KCC2, thallium flux FluoZin2 fluorescence; actives lie on both sides; F/F0 rise rate, 10–20 s post-thallium; normalized thallium flux at 10 µM; 23% of 3,700 active;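 active = thallium flux slope more than 3 SD above or below the plate's solvent-only control mean, mostly below; inconclusive = the two repeat wells disagreed; inactive = no significant shift from solvent-only controls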;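 note: raw slope with 0.1% DMSO as baseline and bumetanide as block control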
# HEK293 Tl flux: parental HEK flux effect, counter-screen; shares compounds with KCC2 mod; thallium flux rate (normalised fluorescence) at 10 µM; HEK293 parental cells, thallium flux FluoZin2, ouabain; baseline-ratio fluorescence slope, 10–20 s after thallium; 46% of 3,700 active;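 active = thallium flux rate significantly above the same plate's solvent-only control wells, beyond their mean plus 3 SD; inconclusive = the two replicate wells gave conflicting results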
# KCC2 retest ouab: modulates human KCC2 on retest with ouabain. raw Tl+ flux slope (below DMSO = inhibition, above = activation) at 10 µM. shares compounds with KCC2 mod. AID 1717. HEK293-KCC2, thallium flux FluoZin2 fluorescence; bidirectional: low = inhibitor, high = activator. 48% of 3,700 active;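 active = thallium flux slope beyond 3 SD from same-plate DMSO control mean in most replicates, usually higher, sometimes lower; inconclusive = repeat tests gave conflicting results; inactive = no significant difference from controls in most replicates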;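 note: slope of initial-normalized fluorescence between seconds 10 and 20 after thallium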
# HEK293 Tl flux2: parental HEK flux effect, counter-screen 2 | shares compounds with KCC2 mod | HEK293 parental, thallium flux FluoZin-2 fluorescence slope | thallium flux slope at 10 µM | 33% of 3,700 active;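 active = thallium flux slope above the same plate's solvent-control mean plus 3 SD in both duplicate wells; inconclusive = duplicate wells that disagreed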;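 note: run without ouabain in cells lacking the KCC2 cotransporter; slope of fluorescence scaled to its starting value between 10 and 20 s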
# An asterisk follows results filed as active; ? = inconclusive; . = no result given.
SMILES,KCC2 mod,PKD1 inh,m-calpain inh,MDM2 E3 inh,Arbovirus anti,ROMK primary,KCC2 secondary,KCC2 bumet counter,KCC2 secondary2,HEK293 Tl flux,KCC2 retest ouab,HEK293 Tl flux2
Cn1nnnc1SCC1=C(C(=O)O)N2C(=O)C(NC(=O)C3CC3c3ccccc3)C2SC1 (stereo unspecified),-5.42*,13.5,11.4,-8.8,2.2,-1.06,0.00782,0.00504,0.0292,?,0.0186,0.0106
O=C(Cn1nnc2c(cnn2-c2ccccc2)c1=O)N1CCN(c2ccccc2F)CC1,-5.48*,6.7,18.7,-10.9,0.7,.,0.00576,?,0.0205*,0.00681,0.0143*,0.00916
COC(=O)/C(=C\c1cc(OC)c(OC)c(OC)c1)c1nc2ccccc2[nH]1,0.653,1.1,-11.7,-5.3,-33.0,-1.84,.,.,.,.,.,.
COCCNC(=O)C(C(=O)c1ccc(F)cc1)n1cc(C)ccc1=O (stereo unspecified),0.865,9.4,-10.7,-7.2,-1.9,-0.747,.,.,.,.,.,.
Cc1ccc(S(=O)(=O)N(C)c2ccc(C(=O)N3CCc4ccccc4C3)cc2)cc1,-4.75*,2.9,30.5,-20.1,-6.0,-0.328,0.0144,0.00392,0.0236*,?,0.0126*,0.00948
O=C(N/N=C/C1CC=CCC1)c1cc2ccccc2cc1O (stereo unspecified),4.44*,8.1,-6.5,-9.2,-9.8,-0.87,?,0.0285*,0.0358,0.0154*,?,0.0121*
CCOc1ccc(CN(CCC#N)C(=S)NC(=O)c2ccccc2)cc1,29.6*,0.1,-1.9,-11.6,-15.9,1.85,0.0462*,0.117*,0.0436*,0.0725*,0.0935*,0.0303*
Cc1ccc(NC2c3ncccc3C(=O)N2C2CCCCC2)cc1 (stereo unspecified),.,7.3,1.2,-2.8,11.2,0.575,.,.,.,.,.,.
COc1ccc(-c2nnc(SCC(=O)N3CCC(Cc4ccccc4)CC3)o2)cc1OC,-1.56,-19.0,-57.4,-21.2,-4.1,.,.,.,.,.,.,.
COc1ccc(C2CC(C(F)(F)F)n3nc(C(=O)O)c(Br)c3N2)cc1 (stereo unspecified),0.921,-8.2,-8.1,-16.8,5.7,0.767,.,.,.,.,.,.
O=C(CSc1ccc(-c2ccc(F)cc2)nn1)N1CCCc2ccccc21,-3.72*,-5.4,42.6,-3.4,-1.2,.,0.00588,0.00383,0.0202*,?,0.0125*,0.00924
O=C(Nc1ccc(Cl)cc1Cl)NC1CCN(S(=O)(=O)c2ccc(F)cc2)CC1,.,.,7.7,.,.,.,.,.,.,.,.,.
Cc1cccc(NC(=S)NNc2ncc(C(F)(F)F)cc2Cl)c1,15.8*,-5.9,-8.8,1.4,-5.2,0.644,0.0112,0.118*,0.0323,0.0272*,0.0546*,0.0139*
Clc1ccc2nc(N3CCCCC3)[nH]c2c1,-0.254,-12.4,3.7,-37.7,-2.3,0.012,.,.,.,.,.,.
COc1ccc(NC(=O)CSc2nc3ccsc3c(=O)n2CCCCCC(=O)O)cc1,0.651,-2.8,-20.3,-15.2,2.4,0.0119,.,.,.,.,.,.
O=C(Cn1[nH]c(=O)c2ccccc2c1=O)NC1CCN(Cc2ccccc2)CC1,-4.34*,10.4,-4.4,-28.9,3.3,.,0.0179,0.00379,0.0293,0.00764,0.017,0.011
C=CCN1C(=O)CSc2ccc(C(=O)NCc3cccs3)cc21,-1.11,2.4,20.3,-18.9,21.5,-0.839,.,.,.,.,.,.
Cc1ccc(C(=O)N/C(=C\c2ccc(-c3cc(Cl)ccc3Cl)o2)C(=O)NCc2cccnc2)cc1,-2.07,-3.0,-155.6,-18.0,-34.7,0.209,.,.,.,.,.,.
COc1ccc(OCc2n[nH]c(=S)n2-c2ccc(C)cc2)cc1,-0.239,-1.0,-3.4,4.9,6.9,1.68,.,.,.,.,.,.
O=c1cc(-c2c(F)c(F)c(F)c(F)c2F)oc2ccccc12,-0.757,-1.6,-2.5,-17.3,11.5,.,.,.,.,.,.,.
FC(F)Sc1nc2ccccc2[nH]1,50.3*,.,-5.0,-9.0,.,0.57,0.026*,0.113*,0.0481*,0.0502*,0.0512*,0.0244*
CCCN1C(=O)c2ccc(C(=O)Nc3nccs3)cc2C1=O,6.01*,-13.4,10.2,-1.4,1.8,-0.233,0.00771,?,0.0289,0.00764,0.018,0.0114
O=[N+]([O-])c1ccc(NCCNc2ccc(Cl)nn2)cc1,-0.742,-3.9,16.9,-5.4,2.4,-2.3,.,.,.,.,.,.
CCCCCCCCC(=O)NNC(=O)c1c(O)c2ccccc2n(CCC)c1=O,6.31*,-5.4,-149.2,-1.0,-6.9,-0.204,0.00701,0.0123*,0.0318,0.0154*,0.0229,?
Oc1c(CN2CCc3ccccc3C2)cc(Cl)c2cccnc12,2.32,-2.8,34.8,-17.7,-25.1,.,.,.,.,.,.,.
COc1cc(/C=C(\C#N)C(=O)NCCc2ccccc2)cc(OC)c1O,-6.22*,1.4,-12.3,.,-3.7,-2.7,0.00558,3.98e-05*,0.0198*,0.00444*,0.00912*,?
COc1ccccc1-c1nnc(SCC(=O)Nc2nc(-c3ccccc3)cs2)n1C,-4*,1.3,21.8,-2.3,11.9,.,?,0.00658,0.032,0.00346,0.0148*,0.0115
O=C(CSc1nc2ccccc2[nH]1)Nc1ccccc1F,-4.68*,-1.4,21.5,-38.3,2.5,-1.11,0.00725,0.00391,0.0318,0.00735,0.0186,0.00996
COc1ccc(CNC(=S)N/N=C(\C)c2ccc(OC)cc2)cc1,1.98,.,-0.5,-2.9,.,.,.,.,.,.,.,.

# Screens from PubChem.
